We go through ten compounds from ChEMBL document CHEMBL1177650, “Synthesis, structural elucidation and in vitro antiparasitic activity against Trypanosoma cruzi and Leishmania chagasi parasites of novel tetrahydro-1-benzazepine derivatives” (Bioorg Med Chem, 2010).

Each structure is given as a SMILES string. A value given as a limit tells only on which side of the number the result lay.

In data set [1] the test system is Leishmania chagasi. The experiment in a line: Antileishmanial activity against Leishmania chagasi MHOM/BR/74/PP75 promastigotes after 72 hrs by haemocytometry. The format is functional, organism-based. The following applies: MHOM/BR/74/PP75, 72 h. The essentials: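 Late-phase L. chagasi promastigotes, grown at 28 °C in RPMI 1640 with hemin, HEPES and 10% hiSBF, exposed to threefold serial dilutions (0.3–100 μM) for 72 h at 28 °C; untreated controls. Growth inhibition from haemocytometer counts; IC50/IC90 by sigmoidal regression; triplicates, repeated twice.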

Data set [2] can be described thus: Selectivity index, CC50 for human THP1 cells to IC50 for Leishmania chagasi MHOM/BR/74/PP75 amastigotes. In kind it is functional, THP-1. The essentials: (§1)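 Selectivity index computed as CC50 in THP-1 cells divided by IC50 against the L. chagasi stage named in the line.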
Data set [3] can be described thus: Selectivity index, CC50 for african green monkey Vero cells to IC50 for Trypanosoma cruzi 320I01 amastigotes. The format is functional. The essentials: (§2)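 Selectivity index computed as CC50 in Vero cells divided by IC50 against the T. cruzi stage named in the line.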
For data set [4], the system named is Trypanosoma cruzi. Nature of the data set: Antitrypanosomal activity against Trypanosoma cruzi 320I01 amastigotes infected in african green monkey Vero cells after 5 days by Giemsa staining. The format is functional, organism-based. The following applies: 320I01, Vero, 120 h. The essentials: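 Vero cells (RPMI, 5% hiSBF, 37 °C, 5% CO2) infected 24 h with tissue-derived T. cruzi trypomastigotes at parasite:cell 10:1. Compound dilutions (top 100 μM) applied 5 days at 37 °C, 5% CO2, medium changed once at day 3. Infected cells scored per 300 cells on methanol-fixed Giemsa preparations; IC50/IC90 by sigmoidal regression; triplicates, two experiments.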

The nature of data set [5]: Selectivity index, CC50 for african green monkey Vero cells to IC50 for Trypanosoma cruzi 320I01 epimastigote. The format is functional. The essentials: as §2
Data set [6] has as its system Leishmania chagasi. The experiment in a line: Antileishmanial activity against Leishmania chagasi MHOM/BR/74/PP75 amastigotes infected in human THP1 cells after 5 days by Giemsa staining. The format is functional, organism-based. The following applies: MHOM/BR/74/PP75, THP-1, 120 h. The essentials: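 THP-1 cells (RPMI, 5% hiSBF, 37 °C, 5% CO2) transformed, then infected 24 h with late-phase L. chagasi promastigotes at parasite:cell 10:1. Treated with compound dilutions (top 100 μM) 5 days at 37 °C, 5% CO2, medium changed once after 3 days. Infected cells counted per 300 cells on methanol-fixed Giemsa slides; IC50/IC90 by sigmoidal regression; triplicates, repeated twice.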

A short description of data set [7]: Selectivity index, CC50 for human THP1 cells to IC50 for Leishmania chagasi MHOM/BR/74/PP75 promastigotes. The format is functional, THP-1. The essentials:
as §1

The subject of data set [8] is Trypanosoma cruzi. Nature of the data set: Antitrypanosomal activity against Trypanosoma cruzi 320I01 epimastigotes after 72 hrs by haemocytometry. The format is functional, organism-based. The following applies: 320I01, 72 h. The essentials:
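Late-phase T. cruzi epimastigotes cultured in LIT medium with hiFCS at 28 °C; threefold serial dilutions (0.3–100 μM) for 72 h at 28 °C, untreated controls. Parasites counted in a haemocytometer; IC50/IC90 by sigmoidal regression; each concentration in triplicate, two experiments.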

A short description of data set [9]: Cytotoxicity against human THP1 cells after 72 hrs by MTT assay. In kind it is cell-based. The following applies: THP-1 cells. The essentials: (§3)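 Vero or transformed THP-1 cells incubated with compound (0.3–300 μM) 72 h at 37 °C, 5% CO2; untreated controls. MTT read-out, formazan OD at 580 nm; % cytotoxicity = 100 × (OD control − OD treated)/OD control. CC50/CC90 by sigmoidal regression; triplicates, repeated twice. DMSO stocks 100× concentrated, diluted in medium.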
In general terms: Tetrazolium dyes change colour on reduction, which living cells bring about.

The nature of data set [10]: Cytotoxicity against african green monkey Vero cells after 72 hrs by MTT assay. In kind it is cell-based. The following applies: chlorocebus sabaeus. The essentials:
as §3

One may read the IC50 as the concentration at which inhibition is half-maximal. As a reminder, the IC90 is the concentration needed for an effect of 90%. What is called CC50 is the concentration that lowers cell viability or growth by half. With `O[C@@H]1Cc2ccccc2N[C@H](c2cccc(Cl)c2)C1` (relative stereo), the IC50 with Leishmania chagasi [1] was 41.2 µM; in the data set with Trypanosoma cruzi [4] it was above 100 µM; in the data set on Leishmania chagasi [6] it was above 100 µM; in the data set with Trypanosoma cruzi [8], 19.6 µM. For the same compound, the 90% effect concentration (IC90) with Leishmania chagasi [1] was 47 µM; in the data set with Trypanosoma cruzi [4], above 100 µM; in the data set on Leishmania chagasi [6] it was above 100 µM; with Trypanosoma cruzi [8], above 100 µM. In addition, the “Selectivity Index” value in [2] is on record as above 1; in [3] it was above 3; in data set [5] it was 15.05; in data set [7] it was 4.04. Further, the CC50 at 72 h in data set [9] turned out to be 167 µM; in data set [10] it was 295 µM. For the same compound, the CC90 at 72 h in data set [9] and in data set [10] was above 300 µM each time.

On to `O[C@@H]1Cc2cc(F)ccc2N[C@H](c2ccccc2)C1` (relative stereo), for which the half-inhibitory concentration (IC50) is above 100 µM in the data set with Leishmania chagasi [1], above 100 µM in the data set with Trypanosoma cruzi [4], above 100 µM in the data set with Leishmania chagasi [6] and 12.4 µM in the data set on Trypanosoma cruzi [8]. Moreover, the 90% effect concentration (IC90) in the data set with Leishmania chagasi [1], with Trypanosoma cruzi [4], in the data set with Leishmania chagasi [6] and in the data set with Trypanosoma cruzi [8] was above 100 µM in each case. Further, the “Selectivity Index” value in data set [2] is above 3; in data set [3] it was above 3; in data set [5], above 24; in data set [7], above 3. The CC50 at 72 h in data set [9] and in data set [10] was above 300 µM each time. Also, the CC90 at 72 h in data set [9] and in data set [10] was above 300 µM throughout.

As for `Cc1cccc([C@@H]2C[C@H](O)Cc3ccccc3N2)c1` (relative stereo), the IC50 in the data set with Leishmania chagasi [1] is above 100 µM; in the data set with Trypanosoma cruzi [4], 98 µM; in the data set with Leishmania chagasi [6], above 100 µM; in the data set on Trypanosoma cruzi [8], 15.6 µM. In addition, the 90% effect concentration (IC90) in the data set on Leishmania chagasi [1] is above 100 µM; in the data set on Trypanosoma cruzi [4], above 100 µM; in the data set on Leishmania chagasi [6], above 100 µM; in the data set with Trypanosoma cruzi [8] it was 54.9 µM. Also, the “Selectivity Index” value is listed as above 1 in [2], above 3 in data set [3], above 19 in data set [5] and above 1 in data set [7]. Moreover, the CC50 at 72 h in data set [9] was 176 µM; in [10] it was above 300 µM. Further, the CC90 at 72 h in data set [9] and in data set [10] was above 300 µM in each case.

As for `Cc1ccc([C@@H]2C[C@H](O)Cc3cc(C)ccc3N2)cc1` (relative stereo), the half-maximal inhibitory concentration (IC50) in the data set on Leishmania chagasi [1] is above 100 µM; with Trypanosoma cruzi [4], 50.5 µM; in the data set with Leishmania chagasi [6], above 100 µM; in the data set with Trypanosoma cruzi [8], 6.1 µM. Also, the concentration for an effect of 90% (IC90) was above 100 µM in the data set on Leishmania chagasi [1], above 100 µM in the data set with Trypanosoma cruzi [4], above 100 µM in the data set on Leishmania chagasi [6] and 35.3 µM with Trypanosoma cruzi [8]. The “Selectivity Index” value was above 1 in data set [2], above 6 in data set [3], above 49 in data set [5] and above 1 in data set [7]. The 50% cytotoxic concentration (CC50) at 72 h in data set [9] is 172 µM; in [10], above 300 µM. In addition, the CC90 at 72 h in data set [9] and in data set [10] was above 300 µM in each case.

Consider `O[C@@H]1Cc2cc(Cl)ccc2N[C@H](c2ccc(Cl)cc2)C1` (relative stereo), for which the half-inhibitory concentration (IC50) in the data set with Leishmania chagasi [1] is 14.1 µM; in the data set with Trypanosoma cruzi [4], above 100 µM; in the data set on Leishmania chagasi [6], above 100 µM; in the data set with Trypanosoma cruzi [8], 16.4 µM. The IC90 is 41 µM in the data set on Leishmania chagasi [1], above 100 µM in the data set with Trypanosoma cruzi [4], above 100 µM in the data set on Leishmania chagasi [6] and 29.7 µM in the data set on Trypanosoma cruzi [8]. Also, the “Selectivity Index” value in [2] is reported as above 0.49; in data set [3] it was above 0.8; in [5], 4.65; in data set [7], 3.49. Moreover, the figures for the CC50 at 72 h in data set [9] and in [10] were 49.2 µM and 76.6 µM, respectively. In addition, the CC90 at 72 h in [9] and in [10] was above 300 µM in each case.

Regarding `O[C@@H]1Cc2ccccc2N[C@H](c2ccc(Cl)cc2)C1` (relative stereo), the IC50 in the data set with Leishmania chagasi [1] is 67.9 µM; in the data set with Trypanosoma cruzi [4] it was 41.8 µM; in the data set on Leishmania chagasi [6], above 100 µM; in the data set with Trypanosoma cruzi [8], 65.4 µM. Moreover, the IC90 with Leishmania chagasi [1], in the data set with Trypanosoma cruzi [4], with Leishmania chagasi [6] and in the data set with Trypanosoma cruzi [8] was above 100 µM each time. The “Selectivity Index” value in data set [2] is above 1; in data set [3], above 7; in [5] it was above 4; in data set [7], 1.68. For the same compound, the half-maximal cytotoxic concentration (CC50) at 72 h was 114 µM in data set [9] and above 300 µM in data set [10]. Besides, the CC90 at 72 h in data set [9] and in data set [10] was above 300 µM in each case.

On to `O[C@@H]1Cc2ccccc2N[C@H](c2ccc(F)cc2)C1` (relative stereo), for which the concentration for half-maximal inhibition (IC50) in the data set with Leishmania chagasi [1] is above 100 µM; with Trypanosoma cruzi [4] it was above 100 µM; with Leishmania chagasi [6], above 100 µM; in the data set on Trypanosoma cruzi [8], 26.4 µM. Also, the IC90 with Leishmania chagasi [1] was above 100 µM; in the data set on Trypanosoma cruzi [4], above 100 µM; in the data set with Leishmania chagasi [6], above 100 µM; in the data set with Trypanosoma cruzi [8] it was 57.6 µM. For the same compound, the “Selectivity Index” value is above 3 in [2], above 3 in data set [3], above 11 in data set [5] and above 3 in data set [7]. The CC50 at 72 h in [9] and in data set [10] was above 300 µM in each case. For the same compound, the CC90 at 72 h in [9] and in data set [10] was above 300 µM each time.

On to `COc1cccc([C@@H]2C[C@H](O)Cc3ccccc3N2)c1` (relative stereo), for which the IC50 is 97.1 µM in the data set on Leishmania chagasi [1], above 100 µM with Trypanosoma cruzi [4], above 100 µM in the data set with Leishmania chagasi [6] and 30.1 µM in the data set on Trypanosoma cruzi [8]. The 90% effect concentration (IC90) was above 100 µM in the data set with Leishmania chagasi [1], above 100 µM with Trypanosoma cruzi [4], above 100 µM with Leishmania chagasi [6] and 70.2 µM with Trypanosoma cruzi [8]. Also, the “Selectivity Index” value in data set [2] is reported as above 3; in data set [3], above 3; in data set [5], above 10; in [7], above 3. Also, the cytotoxic concentration (CC50) at 72 h in data set [9] and in data set [10] was above 300 µM throughout. Besides, the CC90 at 72 h in data set [9] and in [10] was above 300 µM throughout.

As to `O[C@@H]1Cc2cc(Cl)ccc2N[C@H](c2ccc(Br)cc2)C1` (relative stereo), the IC50 with Leishmania chagasi [1] was 9.54 µM; with Trypanosoma cruzi [4], above 94.9 µM; with Leishmania chagasi [6], above 94.9 µM; in the data set with Trypanosoma cruzi [8], 27.2 µM. In addition, the concentration for an effect of 90% (IC90) in the data set on Leishmania chagasi [1] is 11.7 µM; in the data set with Trypanosoma cruzi [4], above 94.9 µM; with Leishmania chagasi [6], above 94.9 µM; with Trypanosoma cruzi [8], 54.4 µM. Moreover, the “Selectivity Index” value in data set [2] is on record as above 1.61; in data set [3], above 0.6; in data set [5], 2.12; in [7] it was 16.05. The values for the CC50 at 72 h in data set [9] and in data set [10] were 153 µM and 57.7 µM, respectively. Further, the CC90 at 72 h in [9] was 280 µM; in data set [10], 164 µM.

For `O[C@@H]1Cc2cc(F)ccc2N[C@H](c2ccc(Cl)cc2)C1` (relative stereo), the 50% inhibitory concentration (IC50) in the data set with Leishmania chagasi [1] is 17.1 µM; with Trypanosoma cruzi [4] it was above 100 µM; in the data set with Leishmania chagasi [6], above 100 µM; in the data set on Trypanosoma cruzi [8] it was 45.9 µM. Also, the IC90 in the data set with Leishmania chagasi [1] is 77.7 µM; in the data set with Trypanosoma cruzi [4], above 100 µM; with Leishmania chagasi [6], above 100 µM; with Trypanosoma cruzi [8], above 100 µM. Further, the “Selectivity Index” value in data set [2] is on record as above 1; in [3], above 1.9; in data set [5], 4.21; in [7], 5.86. For the same compound, the 50% cytotoxic concentration (CC50) at 72 h in data set [9] was 100 µM; in [10] it was 194 µM. The CC90 at 72 h in [9] and in [10] was above 300 µM in each case.
